Results published in ChEMBL document CHEMBL1629579, “Correlating echinocandin MIC and kinetic inhibition of fks1 mutant glucan synthases for Candida albicans: implications for interpretive breakpoints” (Antimicrob Agents Chemother, 2009).
In brackets after ≈: the same amount, converted by molar mass. Numbered stars: 1 amine (or outer) side, 2 acyl side, 3 side chain; on linkers, the order of the positions; unused ones are H or OH. Bridge positions count the residues as written; N and C are the ends. Square brackets hold non-standard residues; d marks the D form. Peptide text beside a SMILES is read from it. * marks the point of attachment. hTyr(3S-OH,4S-OH,3'-OSO3H) = N[C@H](C(=O)O)[C@H](O)[C@@H](O)c1ccc(O)c(OS(=O)(=O)O)c1; Orn(4R-OH,5R-OH) = O=C([C@H](C[C@@H](O)[C@@H](O)N[*:3])N[*:1])[*:2]; Pro(3S-OH,4S-Me) = C[C@H]1CN[C@H](C(=O)O)[C@H]1O; X1 = CCCCCOc1ccc(-c2cc(-c3ccc(C(=O)*)cc3)no2)cc1; Gln(3R-OH) = NC(=O)C[C@@H](O)[C@H](N)C(=O)O; Hyp = O=C(O)[C@@H]1C[C@@H](O)CN1

How the values were obtained:
Candida albicans [1] = test: Antimicrobial activity against Candida albicans 90028 by M27-A3 method in presence of 50% human serum; format: functional
How it was run: (§1)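 Broth microdilution per CLSI M27-A3 in RPMI 1640, done in triplicate on three separate days. Each strain was tested with and without 50% human serum. C. krusei ATCC 6258 and C. parapsilosis ATCC 22019 served as QC strains. Arithmetic means are reported, and geometric means were used for comparison.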

Candida albicans [2] = test: Activity at Candida albicans 119 1,3-beta-D-glucan synthase subunit FKS1p T1921C mutant
How it was run: (§2)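 Product-entrapped 1,3-β-D-glucan synthase from cells grown in YPD at 37°C to early stationary phase. Wells held 50 mM HEPES pH 7.5, 10% glycerol, 1.5 mg/ml BSA, 25 mM KF, 1 mM EDTA, 25 μM GTP-γ-S, 1 μg enzyme and [3H]UDPG (0.015–2 mM). Reactions ran 60 min at 25°C. Vmax and Km came from Lineweaver-Burke plots, in triplicate.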

Candida albicans [3] = test: Antimicrobial activity against Candida albicans 89 harboring FKS1 C1934A mutant gene and FKS1 hotspot1 S645Y mutant gene by M27-A3 method; format: functional; how it was run: as §1
[4] = Inhibition of Candida albicans 3107 1,3-beta-D-glucan synthase subunit FKS1p
How it was run: (§3)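 Enzyme is product-entrapped 1,3-β-D-glucan synthase, enriched from membranes of each strain grown at 37°C with shaking in YPD broth to early stationary phase. Filtration polymerization assay uses [3H]UDPG, started by adding enzyme and run 60 min at 25°C. Echinocandins are added as serial dilutions, with 1% DMSO controls for anidulafungin. IC50 is from a variable-slope sigmoidal fit; values are triplicate arithmetic means.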

Candida albicans [5] = test: Activity at Candida albicans 121 1,3-beta-D-glucan synthase subunit FKS1p G4082A mutant; how it was run: as §2
[6] = Inhibition of Candida albicans 121 1,3-beta-D-glucan synthase subunit FKS1p G4082A mutant; how it was run: as §3
Candida albicans [7] = test: Antimicrobial activity against Candida albicans 205 harboring FKS1 T1933C mutant gene and FKS1 hotspot1 S645P mutant gene by M27-A3 method; format: functional; how it was run: as §1
Candida albicans [8] = test: Activity at Candida albicans 5415 1,3-beta-D-glucan synthase subunit FKS1p T1933C mutant; how it was run: as §2
Candida albicans [9] = test: Activity at Candida albicans 2762 1,3-beta-D-glucan synthase subunit FKS1p T1922C mutant; how it was run: as §2
[10] = Inhibition of Candida albicans 90028 1,3-beta-D-glucan synthase subunit FKS1p; how it was run: as §3
Candida albicans [11] = test: Activity at Candida albicans 205 1,3-beta-D-glucan synthase subunit FKS1p T1933C mutant; how it was run: as §2
[12] = Inhibition of Candida albicans 89 1,3-beta-D-glucan synthase subunit FKS1p C1934A mutant; how it was run: as §3
Candida albicans [13] = test: Antimicrobial activity against Candida albicans 121 harboring FKS1 G4082A mutant gene and FKS1 hotspot2 R1361H mutant gene by M27-A3 method; format: functional; how it was run: as §1
[14] = Inhibition of Candida albicans 177 1,3-beta-D-glucan synthase subunit FKS1p T1922C mutant; how it was run: as §3
[15] = Inhibition of Candida albicans 122 1,3-beta-D-glucan synthase subunit FKS1p C1946A mutant; how it was run: as §3
Candida albicans [16] = test: Antimicrobial activity against Candida albicans 149 harboring FKS1 G1942T mutant gene and FKS1 hotspot1 D648Y mutant gene by M27-A3 method in presence of 50% human serum; format: functional; how it was run: as §1
Candida albicans [17] = test: Antimicrobial activity against Candida albicans 85 harboring FKS1 C1934T mutant gene and FKS1 hotspot1 S645F mutant gene by M27-A3 method in presence of 50% human serum; format: functional; how it was run: as §1
Candida albicans [18] = test: Activity at Candida albicans A15-10 1,3-beta-D-glucan synthase subunit FKS1p T1933C mutant
Candida albicans [19] = test: Activity at Candida albicans 85 1,3-beta-D-glucan synthase subunit FKS1p C1934T mutant; how it was run: as §2
Candida albicans [20] = test: Activity at Candida albicans 90028 1,3-beta-D-glucan synthase subunit FKS1p
How it was run: (§4)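 Glucan synthase from cells grown at 37°C with vigorous shaking to early stationary phase in YPD. Membrane enzyme enriched by product entrapment. Serial echinocandin dilutions; ANF controls held 1% DMSO. Reaction started by adding enzyme, run 60 min at 25°C in a filtration polymerization assay, stopped on ice. IC50 from a variable-slope sigmoidal fit; means of three repetitions on separate days.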

Candida albicans [21] = test: Antimicrobial activity against Candida albicans 3795 by M27-A3 method; format: functional
How it was run: (§5)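 Broth microdilution per CLSI M27-A3 in RPMI 1640, with and without 50% human serum, in triplicate. C. krusei ATCC 6258 and C. parapsilosis ATCC 22019 served as quality-control strains. MIC reported as arithmetic mean of three repetitions on separate days.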

Candida albicans [22] = test: Antimicrobial activity against Candida albicans SC5314 by M27-A3 method; format: functional; how it was run: as §5
Candida albicans [23] = test: Activity at Candida albicans 3107 1,3-beta-D-glucan synthase subunit FKS1p; how it was run: as §4
Candida albicans [24] = test: Antimicrobial activity against Candida albicans 3107 by M27-A3 method in presence of 50% human serum; format: functional; how it was run: as §1
Candida albicans [25] = test: Antimicrobial activity against Candida albicans 5415 harboring FKS1 T1933C mutant gene and FKS1 hotspot1 S645P mutant gene by M27-A3 method in presence of 50% human serum; format: functional; how it was run: as §1
Candida albicans [26] = test: Antimicrobial activity against Candida albicans A15 harboring FKS1 T1933Y mutant gene and FKS1 hotspot1 S645S/P mutant gene by M27-A3 method in presence of 50% human serum; format: functional; how it was run: as §1
[27] = Inhibition of Candida albicans 194 1,3-beta-D-glucan synthase subunit FKS1p C1934T/G4082R mutant; how it was run: as §3
[28] = Inhibition of Candida albicans 149 1,3-beta-D-glucan synthase subunit FKS1p G1942T mutant; how it was run: as §3
Candida albicans [29] = test: Antimicrobial activity against Candida albicans 194 harboring FKS1 C1934T/G4082R mutant gene and FKS1 hotspot1 S645F mutant gene and FKS1 hotspot2 R1361R/H mutant gene by M27-A3 method; format: functional; how it was run: as §1
Candida albicans [30] = test: Antimicrobial activity against Candida albicans 36082 by M27-A3 method; format: functional; how it was run: as §5
Candida albicans [31] = test: Activity at Candida albicans 90 1,3-beta-D-glucan synthase subunit FKS1p G4082R mutant; how it was run: as §2
Candida albicans [32] = test: Activity at Candida albicans 36082 1,3-beta-D-glucan synthase subunit FKS1p; how it was run: as §4
Candida albicans [33] = test: Antimicrobial activity against Candida albicans 89 harboring FKS1 C1934A mutant gene and FKS1 hotspot1 S645Y mutant gene by M27-A3 method in presence of 50% human serum; format: functional; how it was run: as §1

Which MIC (Candida albicans [1]) does the source give for `CCCCCOc1ccc(-c2cc(-c3ccc(C(=O)N[C@H]4C[C@@H](O)[C@@H](O)NC(=O)[C@@H]5[C@@H](O)[C@@H](C)CN5C(=O)[C@H]([C@H](O)CC(N)=O)NC(=O)[C@H]([C@H](O)[C@@H](O)c5ccc(O)c(OS(=O)(=O)O)c5)NC(=O)[C@@H]5C[C@@H](O)CN5C(=O)[C@H]([C@@H](C)O)NC4=O)cc3)no2)cc1` [MICAFUNGIN] (X1-[Orn(4R-OH,5R-OH)]T[Hyp][hTyr(3S-OH,4S-OH,3'-OSO3H)][Gln(3R-OH)][Pro(3S-OH,4S-Me)]; lactam 1-C) here?
The MIC was 0.5 mg/L.

What about the Km (Candida albicans [2]) of the same compound?
Its Km is 54 µM.

And the Vmax (Candida albicans [2])?
The Vmax was 2.54 nmol/min.

And the MIC (Candida albicans [3])?
Its MIC is 4 mg/L (≈ 3.15 µM).

What about the IC50 [4] of the same compound?
The IC50 was 0.01472 mg/L (≈ 0.0116 µM).

And the Ki [4]?
Its Ki is 0.04187 mg/L (≈ 0.033 µM).

What about the Km (Candida albicans [5]) of the same compound?
The Km was 129 µM.

And the Vmax (Candida albicans [5])?
Its Vmax is 4.41 nmol/min.

And the IC50 [6]?
Its IC50 is 0.4982 mg/L (≈ 0.392 µM).

What about the Ki [6] of the same compound?
The Ki was 0.84048 mg/L (≈ 0.662 µM).

And the MIC (Candida albicans [7])?
Its MIC is 4 mg/L (≈ 3.15 µM).

And the Km (Candida albicans [8])?
Its Km is 98 µM.

And the Vmax (Candida albicans [8])?
Its Vmax is 3.12 nmol/min.

And the Km (Candida albicans [9])?
Its Km is 108 µM.

What about the Vmax (Candida albicans [9]) of the same compound?
Its Vmax is 3.57 nmol/min.

And the IC50 [10]?
The IC50 was 0.0188 mg/L (≈ 0.0148 µM).

What about the Ki [10] of the same compound?
Its Ki is 0.01547 mg/L (≈ 0.0122 µM).

And the Km (Candida albicans [11])?
Its Km is 116 µM.

And the Vmax (Candida albicans [11])?
Its Vmax is 5.54 nmol/min.

And the IC50 [12]?
The IC50 was 2.533 mg/L (≈ 1.99 µM).

And the Ki [12]?
The Ki was 0.86713 mg/L (≈ 0.683 µM).

And the MIC (Candida albicans [13])?
The MIC was 0.25 mg/L (≈ 0.197 µM).

What about the IC50 [14] of the same compound?
The IC50 was 1.441 mg/L (≈ 1.13 µM).

What about the Ki [14] of the same compound?
Its Ki is 4.40423 mg/L (≈ 3.47 µM).

And the IC50 [15]?
The IC50 was 0.9246 mg/L (≈ 0.728 µM).

And the Ki [15]?
The Ki was 2.58853 mg/L (≈ 2.04 µM).

What about the MIC (Candida albicans [16]) of the same compound?
The MIC was 4 mg/L.

And the MIC (Candida albicans [17])?
Its MIC is 8 mg/L.

What about the Km (Candida albicans [18]) of the same compound?
The Km was 91 µM.

What about the Vmax (Candida albicans [18]) of the same compound?
Its Vmax is 3.26 nmol/min.

And the Km (Candida albicans [19])?
Its Km is 25 µM.

And the Vmax (Candida albicans [19])?
Its Vmax is 1.83 nmol/min.

And the Km (Candida albicans [20])?
Its Km is 67 µM.

What about the Vmax (Candida albicans [20]) of the same compound?
Its Vmax is 4.71 nmol/min.

And the MIC (Candida albicans [21])?
Its MIC is 0.03 mg/L (≈ 0.0236 µM).

What about the MIC (Candida albicans [22]) of the same compound?
The MIC was 0.05 mg/L (≈ 0.0394 µM).

What about the Km (Candida albicans [23]) of the same compound?
Its Km is 102 µM.

What about the Vmax (Candida albicans [23]) of the same compound?
The Vmax was 6.04 nmol/min.

And the MIC (Candida albicans [24])?
The MIC was 0.5 mg/L.

What about the MIC (Candida albicans [25]) of the same compound?
The MIC was 8 mg/L.

And the MIC (Candida albicans [26])?
Its MIC is 2 mg/L.

What about the IC50 [27] of the same compound?
The IC50 was 1.765 mg/L (≈ 1.39 µM).

And the Ki [27]?
Its Ki is 0.49383 mg/L (≈ 0.389 µM).

What about the IC50 [28] of the same compound?
Its IC50 is 0.3755 mg/L (≈ 0.296 µM).

And the Ki [28]?
The Ki was 0.48923 mg/L (≈ 0.385 µM).

What about the MIC (Candida albicans [29]) of the same compound?
Its MIC is 2.67 mg/L (≈ 2.1 µM).

What about the MIC (Candida albicans [30]) of the same compound?
The MIC was 0.03 mg/L (≈ 0.0236 µM).

What about the Km (Candida albicans [31]) of the same compound?
The Km was 31 µM.

What about the Vmax (Candida albicans [31]) of the same compound?
The Vmax was 2.36 nmol/min.

And the Km (Candida albicans [32])?
Its Km is 89 µM.

What about the Vmax (Candida albicans [32]) of the same compound?
The Vmax was 5.87 nmol/min.

And the MIC (Candida albicans [33])?
The MIC was 8 mg/L.
